High-throughput results (PubChem)
Apaf1 inhib = blocks human Apaf-1 apoptosome activity; inhibition, % at 20 µM; actives 0.71% (n = 330,000); O14727; AID 489030; reconstituted apoptosome caspase-3 activity, DEVD-Rh110 fluorescence; active = inhibition of at least 40% at 20 µM;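 note: plate controls were DMSO wells for no effect and DEVD-CHO caspase inhibitor wells for full effect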
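System: reconstituted apoptosome with Apaf-1, cytochrome c, caspase-9, procaspase-3, dATP; Signal: Rh110 fluorescence intensity; Schedule: 30 min compound preincubation, 50 min activation, room temperature; Reagent: cytochrome c trigger plus (Z-DEVD)2-Rh110 caspase-3 substrate.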
PAD4 FP inh = inhibitors of human PAD4. recombinant PAD4, RCA probe fluorescence polarization. actives 0.41% (n = 330,000). inhibition, % at 6.36 µM;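 active = percent inhibition above a cutoff equal to the mean of all tested compounds plus 3 SD, cut at about 15% in these data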;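 note: 0% = PAD4 with RCA probe and DMSO and 100% = probe without PAD4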
TDP2 inh = blocks human TDP2 phosphodiesterase activity | recombinant TDP2, T5PNP hydrolysis, p-nitrophenol absorbance 415 nm | inhibition, % at 12.8 µM | actives 0.34% (n = 370,000) | AID 720702;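 active = inhibition above the mean of all tested compounds plus 3 SD, set per campaign, cut at about 25% in these data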;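 note: 0% = DMSO with enzyme and 100% = buffer with substrate but no TDP2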
Target sequence (O95551 whole entry, looked up): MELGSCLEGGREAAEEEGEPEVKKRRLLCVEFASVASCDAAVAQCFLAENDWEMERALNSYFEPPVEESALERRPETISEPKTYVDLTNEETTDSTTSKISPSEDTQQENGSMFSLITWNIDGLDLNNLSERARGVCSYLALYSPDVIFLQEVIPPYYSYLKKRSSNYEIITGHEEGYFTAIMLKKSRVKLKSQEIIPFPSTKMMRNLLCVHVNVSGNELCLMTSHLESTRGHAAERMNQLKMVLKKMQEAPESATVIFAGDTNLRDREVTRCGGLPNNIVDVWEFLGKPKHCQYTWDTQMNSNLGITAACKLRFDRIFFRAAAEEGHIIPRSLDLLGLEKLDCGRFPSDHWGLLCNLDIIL
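Material: recombinant human TDP2; quantity: TDP2 enzyme at 120 nM final; medium: Tris-HCl pH 7.5 with MgCl2; compound: single concentration, 12.8 µM nominal, with 1% DMSO; incubation: 2 h enzyme incubation at 37 °C; signal: epi absorbance; measure: percent inhibition; benchmarks: high control without enzyme, low control DMSO plus TDP2; repeats: singlicate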
GSTO1 counter = counter-screen for RBBP9 inhibitors: inhibitors of human GSTO1; recombinant GSTO1, activity-based probe fluorescence polarization; inhibition, % at 5.96 µM; P78417; actives 1.1% (n = 300,000);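 active = inhibition above the campaign mean inhibition plus 3 SD, cut at about 35% in these data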;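 note: 0% = GSTO1-1 with DMSO and 100% = wells lacking GSTO1-1 enzyme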
Target sequence (P78417 whole entry, looked up): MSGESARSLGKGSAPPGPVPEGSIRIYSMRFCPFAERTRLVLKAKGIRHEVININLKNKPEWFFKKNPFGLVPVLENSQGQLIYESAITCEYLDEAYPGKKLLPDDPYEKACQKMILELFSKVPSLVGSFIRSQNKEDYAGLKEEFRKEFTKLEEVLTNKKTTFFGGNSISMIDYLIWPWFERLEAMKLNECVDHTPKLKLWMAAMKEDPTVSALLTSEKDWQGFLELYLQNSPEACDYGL
CTSL1 counter = cathepsin L1 inhibition, PFM18AAP counter-screen | recombinant F. hepatica cathepsin L1, Z-Leu-Arg-MCA fluorescence | inhibition, % at 5.96 µM | actives 0.49% (n = 300,000);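 active = inhibition above the mean of all tested compounds plus 3 SD, set per screening campaign, cut at about 17% in these data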;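 note: 0% = plate median of test compound wells and 100% = 1 µM Z-Phe-Ala-diazomethylketone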
The depositor's hits bear a star; · = no result given. A selection: hits, their analogues and other compounds. The true share with any hit is near 1.8%.

SMILES | Apaf1 inhib | PAD4 FP inh | TDP2 inh | GSTO1 counter | CTSL1 counter
CC(C)(C)c1ccc(-c2cnco2)cc1 | 8 | 0 | -2 | -5 | 0
CC1=Nc2cccc3cccc(c23)N1 | 13 | -1 | 1 | 29 | -3
CC(CN1CCC(O)CC1)c1ccccc1 (stereo not given) | -15 | 0 | -17 | 0 | -2
COC[C@H]1CCCN1c1ccc2c(c1)O[C@@H]1CCN(C1)S2(=O)=O | · | · | -1 | · | ·
O=C(Nc1ccc2[nH]ccc2c1)c1cc(-c2ccc(Cl)cc2)nc2ccccc12 | · | · | 6 | · | ·
COC(=O)[C@]12CCCCC=C1N(Cc1ccc(OC)cc1)C(=O)[C@@H]2CC(=O)NCCCCc1ccccc1 | · | · | -3 | · | ·
S=c1[nH]nc(-c2n[nH]c3c2CCC3)n1N=Cc1ccc(Br)s1 | · | · | 0 | · | ·
Cc1ccc(/C=C(\NC(=O)c2ccccc2)C(=O)OCc2ccccc2)cc1 | 28 | -2 | 12 | -5 | 22*
O=C(CCl)NCc1cc(-c2ccc(Cl)cc2)no1 | 10 | 0 | -9 | 89* | 35*
Cc1c(Cl)cnc(NC(=O)COC(=O)c2cccs2)c1Cl | 17 | 5 | 4 | · | ·
CCCCN1CCN(C(=O)c2cn(C(C)c3ccccc3)nn2)CC1 (stereo not given) | · | · | 4 | · | ·
CCC[C@H]1[C@@H](NC(=O)C2CCOC2)CC[C@@]23CCCN2C(=O)CCC[C@@H]13 (stereo not given in full) | · | · | 1 | · | ·
Oc1ccc(O)c(Cc2nc3ccccc3s2)c1 | -13 | -7 | 4 | 61* | -24
c1ccc(Cc2nnc3sc(-c4cccnc4)nn23)cc1 | -17 | 1 | 6 | -3 | 22*
N#Cc1ccc(C23CC4(C2)[C@H](CN(CC2CCCCC2)[C@@H]4c2ccccc2)C3c2ccc(C(F)(F)F)cc2)cc1 (stereo not given in full) | 42* | · | -11 | · | ·
Cc1cc(C(=O)CN2C(=O)C(=O)N(C3CCCC3)C2=O)c(C)n1CCc1ccccc1 | 20 | · | 7 | · | ·
O=C(Cn1ncc2c(=O)oc3ccccc3c21)N(Cc1ccco1)C1CCCCC1 | -2 | -1 | 3 | -1 | 44*
Cc1ccc(C(=O)Cn2ncsc2=N)cc1 | -17 | -2 | 13 | 2 | 62*
O=C1/C(=C/c2ccc(N3CCOCC3)o2)SC(=Nc2ccccc2)N1CCc1c[nH]c2ccccc12 | 11 | -9 | · | -4 | 18*
O=C(c1cn(-c2ccccc2)nc1-c1ccc(F)cc1)N1CCOCC1 | 7 | -4 | 4 | 0 | -1
CC(/C=C/c1ccc(N(C)C)cc1)=N\N=C(/N)SC1CC(=O)N(c2ccc(C(=O)O)cc2)C1=O (stereo not given) | -14 | -2 | 1 | -1 | 22*
O=[N+]([O-])c1ccc(CN2CCOCCOCCN(Cc3ccc([N+](=O)[O-])cc3Cl)CCOCC2)c(Cl)c1 | · | · | 4 | · | ·
Nc1c(C(=O)c2ccccc2)sc(Nc2ccccc2)c1S(=O)(=O)c1ccccc1 | 19 | -1 | -10 | 1 | 19*
COc1ccc(Cc2nnc(SCC(=O)N3CCCCC3)o2)cc1 | 4 | -7 | 4 | 2 | 17*
Cc1ccc(C)n1Cc1ccc(C(=O)O)cc1 | -9 | 7 | · | 59* | -6
SMILES | Apaf1 inhib | PAD4 FP inh | TDP2 inh | GSTO1 counter | CTSL1 counter
CC1(C)CC(=O)C=C(Nc2ccccc2NC(=O)c2cc(F)ccc2F)C1 | · | · | -2 | · | ·
CN(C)S(=O)(=O)c1ccc2nc(COCc3nc4ccc(S(=O)(=O)N(C)C)cc4[nH]3)[nH]c2c1 | · | · | -4 | · | ·
COC1=C[C@H](C(=O)NCc2ccc(OC)cc2)C(C)C(c2ccccc2)CC1=O (stereo not given in full) | · | · | 4 | · | ·
CN(C)c1nc(C#N)nc(N2CCOCC2)n1 | -6 | 7 | 8 | 2 | 53*
O=[N+]([O-])c1cc(CN2CCCC2)c2cccnc2c1O | · | -24 | · | 47* | 10
O=C(CSc1nc2ccccc2nc1N1CCOCC1)NCc1ccc(Cl)cc1Cl | · | · | 11 | · | ·
O=c1[nH]cn[nH]1 | -6 | -2 | -4 | 7 | 19*
Cc1ccc(CNC(=O)COc2ccc(C(=O)c3ccc(F)cc3)cc2)cc1 | 11 | 6 | 7 | 56* | 0
O=C(CSc1nc2scc(-c3ccco3)c2c(=O)n1-c1ccccc1)N1CCOCC1 | 4 | 2 | -13 | 5 | -2
COc1ccc2[nH]c(=O)c(C(c3nnnn3CC3CCCO3)N3CCc4ccccc4C3)cc2c1 (stereo not given) | 5 | 3 | -4 | 4 | -1
CC(C)(C)N(Cc1cn(Cc2ccccc2)nn1)S(=O)(=O)c1ccc(F)cc1Br | · | · | 10 | · | ·
CCN1C(=O)c2ccccc2S(=O)c2ccc(C(=O)NCc3ccccn3)cc21 (stereo not given) | 9 | 4 | 4 | 37* | 1
Cc1ccc(CN2CC(N3CCC[C@@H]3C)CS2(=O)=O)cc1 (stereo not given in full) | · | · | 12 | · | ·
O=S(=O)(Nc1cc(Sc2ncn[nH]2)c(O)c2ccccc12)c1ccccc1 | 94* | · | 71* | · | ·
O=c1[nH]c(=S)[nH]c2c1C(c1ccc(Br)cc1)c1c([nH]c(=S)[nH]c1=O)O2 | · | -23 | 53* | -236 | 8
Cc1nnc(Nc2ccccc2)n(N)c1=O | -2 | -2 | 6 | 11 | 1
Cc1ccccc1NC(=O)O[C@H]1CC[C@@]23CCCN2C(=O)CCC[C@H]3[C@H]1C | · | · | 2 | · | ·
COC(=O)[C@]12C[C@H](CC(=O)NCCCCc3ccccc3)C(=O)N(Cc3ccccc3)C1=C[C@H](COCc1ccccc1)O[C@@H]2C | · | · | -8 | · | ·
COc1ccc(Cc2nnc(SCC(=O)c3ccc(OC)cc3)o2)cc1 | 8 | -1 | 5 | 37* | 1
COc1ccc(C(c2c(C)n(C)n(-c3ccccc3)c2=O)c2c(C)n(C)n(-c3ccccc3)c2=O)cc1OC | 0 | -5 | -16 | -7 | 1
